Assay [1] is filed under the species Mus musculus. In words: Compound was evaluated for induction of hyperplasia after single application at dose 10 (micro/application); 1-2. In kind it is functional.
The species entered for assay [2] is Mus musculus. In words: Compound was evaluated for induction of hyperplasia after four applications at dose 1 (micro/application); 1-2. It is filed as functional.
The species named for assay [3] is Mus musculus. In words: Compound was evaluated for induction of hyperplasia after single application at dose 1 (micro/application); 1-2. In kind it is functional.
Assay [4] has as its target Protein kinase C alpha type (Homo sapiens, UniProt P17252). In words: Displacement of PDBU from recombinant Protein kinase C alpha with phosphatidylserine.
The species entered for assay [5] is Mus musculus. In words: Compound was evaluated for induction of hyperplasia after single application at dose 3 (micro/application); 1-2. In kind it is functional.
Assay [6] relates to AG06848 cell line. In words: Ability to enhance […] secretion using human fibroblast AG06848 cell line at 1 uM concentration. In kind it is functional. Also noted: unit not given here. In short, it runs like this:
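AD-patient fibroblasts (AG06848) grown to confluence (about 4–5 days), switched to serum-free DMEM for 2 h, then exposed to 1 μM compound for 3 h with DMSO (below 1%) as solvent control. sAPPα in conditioned medium measured by SDS-PAGE immunoblot with antibody 6E10, loading corrected for total cell protein. Densitometry expressed relative to DMSO-treated cells; 3–6 independent experiments.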

The species entered for assay [7] is Mus musculus. In words: Compound was evaluated for induction of hyperplasia after four applications at dose 10 (micro/application); 1-3. In kind it is functional.
For assay [8], the species on record is Mus musculus. In words: Compound was evaluated for induction of hyperplasia after four applications at dose 3 (micro/application); 1-2. It is filed as functional.
For assay [9], the species on record is Mus musculus. In words: Compound was evaluated for induction of hyperplasia after single application at dose 10 (micro/application). It is filed as functional.
Assay [10] is filed under the species Mus musculus. In words: Compound was evaluated for induction of hyperplasia after single application at dose 3 (micro/application). In kind it is functional.
Assay [11] is filed under the species Mus musculus. In words: Compound was evaluated for induction of hyperplasia after four application at dose 10 (micro/application). It is filed as functional.
The species named for assay [12] is Mus musculus. In words: Compound was evaluated for induction of hyperplasia after single application at dose 30 (micro/application). It is filed as functional.
The species entered for assay [13] is Mus musculus. In words: Compound was evaluated for induction of hyperplasia after single application at dose 100 (micro/application). In kind it is functional.
For assay [14], the species on record is Mus musculus. In words: Compound was evaluated for induction of hyperplasia after single application at dose 300 (micro/application). It is filed as functional.
The species named for assay [15] is Mus musculus. In words: Compound was evaluated for induction of hyperplasia after four application at dose 100 (micro/application). In kind it is functional.
The species entered for assay [16] is Mus musculus. In words: Compound was evaluated for induction of hyperplasia after four application at dose 30 (micro/application). It is filed as functional.
Assay [17] is filed under the species Mus musculus. In words: Compound was evaluated for induction of hyperplasia after four application at dose 300 (micro/application). In kind it is functional.
The species entered for assay [18] is Mus musculus. In words: Compound was evaluated for induction of hyperplasia after four application at dose 3 (micro/application). In kind it is functional.

This is an account of results in ChEMBL document CHEMBL1144943, “New amide-bearing benzolactam-based protein kinase C modulators induce enhanced secretion of the amyloid precursor protein metabolite sAPPalpha” (J Med Chem, 2003).

One may read the Ki as a measure of affinity in units of concentration, obtained from inhibition or displacement.

Molecules are shown by their SMILES.

Consider `CC(C)[C@H]1C(=O)N[C@H](CO)Cc2cc(NC(=O)CCCCc3ccc(C(F)(F)F)cc3)ccc2N1C`, for which the Epidermal thickness in assay [1], in assay [2], in [3], in [5], in [7] and in assay [8] was 1 each time. Also, the inhibition constant (Ki) in [4] was determined as 12.5 nM. The Activity in assay [6] was found to be 30.

For `CC(C)[C@H]1C(=O)N[C@H](CO)Cc2cc(NC(=O)CCCCc3ccc(CCC(F)(F)C(F)(F)C(F)(F)C(F)(F)C(F)(F)C(F)(F)F)cc3)ccc2N1C`, the inhibition constant Ki in assay [4] was 9.2 nM. Besides, the Activity in assay [6] is 20.

On to `CC(C)[C@H]1C(=O)N[C@H](CO)Cc2cc(NC(=O)/C=C/C=C/c3ccc(/C=C/C(F)(F)C(F)(F)C(F)(F)C(F)(F)C(F)(F)C(F)(F)F)cc3)ccc2N1C`, for which the inhibition constant (Ki) in assay [4] is 11.2 nM. The Activity in assay [6] turned out to be 10.

In the case of `CC(C)[C@H]1C(=O)N[C@H](CO)Cc2cc(NC(=O)/C=C/C=C/c3cc(C(F)(F)F)cc(C(F)(F)F)c3)ccc2N1C`, in [4], the inhibition constant Ki is 5.6 nM. In addition, the Activity in assay [6] came to 20.

Turning to `CC(C)[C@H]1C(=O)N[C@H](CO)Cc2cc(NC(=O)/C=C/C=C/c3ccc(C(F)(F)F)cc3)ccc2N1C`, the Epidermal thickness amounted to 1 in [9]; 1 in [10]; 1 in [11]; 1 in assay [12]; 1 in assay [13]; 2 in assay [14]. Further, the Epidermal thickness in assay [15] is on record as 2; in assay [16], 1; in assay [17], 3; in [18] it was 1. Further, the Ki in assay [4] turned out to be 11.9 nM. The Activity in [6] amounted to 40.

Take `CC(C)[C@H]1C(=O)N[C@H](CO)Cc2cc(NC(=O)/C=C/C=C/c3ccccc3)ccc2N1C`: in assay [4], the inhibition constant (Ki) came out at 15.8 nM. In addition, in [6], the Activity is 20.

Take `CC(C)[C@H]1C(=O)N[C@H](CO)Cc2cc(NC(=O)CCCCc3cc(C(F)(F)F)cc(C(F)(F)F)c3)ccc2N1C`: the inhibition constant (Ki) in assay [4] came out at 7.8 nM. For the same compound, in assay [6], the Activity came to 0.

For the compound `CC(C)[C@H]1C(=O)N[C@H](CO)Cc2cc(NC(=O)CCCCc3ccccc3)ccc2N1C`, in assay [4], the inhibition constant (Ki) was 34.2 nM. The Activity in assay [6] is 30.

Regarding `CCCCCC(=O)Nc1ccc2c(c1)C[C@@H](CO)NC(=O)[C@H](C(C)C)N2C`, in assay [6], the Activity came out at 30.

Regarding `C/C=C/C=C/C(=O)Nc1ccc2c(c1)C[C@@H](CO)NC(=O)[C@H](C(C)C)N2C`, in [4], the Ki came to 1970 nM. In assay [6], the Activity came to 10.

For `CCCCCCCCC#Cc1ccc2c(c1)C[C@@H](CO)NC(=O)[C@H](C(C)C)N2C`, the Activity in assay [6] turned out to be 0.
